# Activity calls are given as the source filed them. The calls are words filed in the database; no cut-off is given here.
# Assays:
# [1] = test system: L929; test: Induction of azide reporter generation in mouse L929 cells at 50 uM incubated for 72 hrs by Western blot analysis; format: functional, cell-based
# Outline: (§1)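 Cells seeded at 4 × 10⁴ per mL (MCF-7, RPMI/5% FBS) or 1 × 10⁴ per mL (L929, DMEM/10% FBS) and fed azido sugar at 37 °C for 72 h. RIPA lysates were cleared, protein-normalised and reacted with 0.5 μM phosphine-PEG3-biotin for 12 h at RT. 20 μg protein run on 8% SDS-PAGE, transferred to PVDF, blocked in BSA/TBST, probed overnight at 4 °C with streptavidin-HRP, ECL detection.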
# [2] = test system: MCF7; test: Induction of azide reporter generation in human MCF7 cells at 50 uM incubated for 72 hrs by Western blot analysis; format: functional, cell-based; outline: as §1
# [3] = test system: MCF7; test: Induction of azide reporter generation in human MCF7 cells at 50 uM incubated for 72 hrs by confocal laser microscopy; format: functional, cell-based
# Outline: (§2)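 Cells seeded at 4 × 10⁴ per mL (MCF-7) or 1 × 10⁴ per mL (L929) in glass-bottom dishes and kept with azido sugar at 37 °C for 72 h. Washed cells were labelled with 20 μM DBCO-Cy5 for 1 h at 37 °C, formaldehyde-fixed and DAPI-mounted. Confocal imaging; mean fluorescence intensity quantified; mean ± SEM, n = 3.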
# [4] = test system: MCF7; test: Anticancer activity against human MCF7 cells assessed as cell viability at 50 uM by MTT assay relative to control; format: functional; conditions: read-out: Activity
# [5] = test system: L929; test: Induction of azide reporter generation in mouse L929 cells at 50 uM incubated for 72 hrs by confocal laser microscopy; format: functional, cell-based; outline: as §2
# [6] = test system: MCF7; test: Anticancer activity against Tetra-O-acetyl-azidomannosamine engineered human MCF7 cells incubated for 72 hrs by MTT assay; format: functional, cell-based; conditions: MCF7, 72 h
# Outline: (§3)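 MCF-7 cells grown in RPMI 1640 with 5% FBS at 37 °C, 5% CO2. Cells were pre-labelled with 50 μM Ac4ManNAz for 72 h, then seeded at 4 × 10⁴ cells per mL. After 24 h they were exposed to prodrug at 0.001–10 μM for 72 h. MTT (0.5 mg mL⁻¹, 4 h) was added, formazan dissolved in DMSO, A570 read. Untreated cells served as control. Triplicates; IC50 from fitted curve; mean ± SEM.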
# [7] = Cytotoxicity against Tetra-O-acetyl-azidomannosamine engineered mouse L929 cells incubated for 72 hrs by MTT assay; format: toxicity, cell-based; conditions: L929 cells engineered with Tetra-O-acetyl-azidomannosamine
# Outline: as §3, with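 “L929 cells” for “MCF-7 cells”, “in DMEM” for “in RPMI 1640”, “with 10%” for “with 5%”, “at 1” for “at 4”, “× 10⁵” for “× 10⁴”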
# [8] = Selectivity index, ratio of IC50 for mouse L929 cells to IC50 for human MCF7 cells; format: toxicity; conditions: L929 cells and MCF7 cells, read-out: Ratio IC50
# Outline: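 MTT assay on MCF-7 (RPMI, 5% FBS) and L929 (DMEM, 10% FBS) at 37 °C, 5% CO2. Some cells were first given 50 μM azido-sugar for 72 h. Cells were seeded at 4 × 10⁴ or 1 × 10⁵ cells/mL for 24 h, then treated with 0.001–10 μM for 72 h. MTT 0.5 mg/mL, 4 h, DMSO, A570; untreated control; triplicate; IC50 from fitted curves; ratio L929/MCF-7.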
IC50 [6] [µM],Compound,Activity [1],Activity [2],Activity [3],viability at 50 µM [4] [%],Activity [5],IC50 at 72 h [7] [µM],selectivity ratio [8]
,CC(=O)N[C@H]1[C@H]([C@H](OC(C)=O)[C@@H](CN=[N+]=[N-])OC(C)=O)O[C@@](OC(C)=O)(C(=O)O)C[C@@H]1OC(C)=O,inactive,Active,Active,100,inactive,,
0.2,COc1cccc2c1C(=O)c1c(O)c3c(c(O)c1C2=O)C[C@@](O)(C(=O)CO)C[C@@H]3OC1C[C@@H](NC(=O)c2ccccc2P(c2ccccc2)c2ccccc2)[C@@H](O)[C@@H](C)O1 (some centres undefined),,,,,,7.7,2
,"CC(=O)N[C@H]1[C@H]([C@H](O)[C@H](O)CN=[N+]=[N-])OC(O)(C(=O)O)C[C@@H]1O (single isomer, unassigned)",inactive,Active,Active,100,inactive,,
,O=C(Nc1ccc(N(CCCl)CCCl)cc1)c1ccccc1P(c1ccccc1)c1ccccc1,,,,,,,2
,CC(=O)OC[C@H]1OC(OC(C)=O)[C@@H](NC(=O)CN=[N+]=[N-])[C@@H](OC(C)=O)[C@@H]1OC(C)=O (some centres undefined),Active,Active,Active,100,Active,,
